Assay results: ChEMBL document CHEMBL4184233, “Design and synthesis of novel dasatinib derivatives as inhibitors of leukemia stem cells” (Bioorg Med Chem Lett, 2018)
Active and inactive are the calls of the source. The rule behind the calls is not given here.

Legend:
KG-1a [1] = assay: Growth inhibition of human KG1a cells; assay type: functional, cell-based
HL-60 = assay: Growth inhibition of human HL60 cells; assay type: functional, cell-based
K562 = assay: Growth inhibition of human K562 cells; assay type: functional, cell-based
MCF7 [2] = assay: Inhibition of colony formation in human MCF7 cells incubated for 10 days by crystal violet staining based plate cloning test; assay type: functional, cell-based
Procedure, shortened: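 MCF-7 colony formation assay. Cells received low, middle and high concentrations (0.96/1.90/3.80 μM or 0.68/1.35/2.70 μM, depending on compound) for 10 days. Colony counts were compared with an untreated control group, with significance at P < 0.05 and P < 0.01.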

B16-BL6 [3] = assay: Inhibition of cell migration of mouse B16-BL6 cells at 0.82 uM incubated for 24 to 48 hrs by cell wound scratch assay; assay type: functional, cell-based
Procedure, shortened: (§1)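 Wound-scratch migration assay in mouse B16BL6 monolayers. Each compound was given at a single concentration for 2 days, and migration was compared with an untreated control group.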

[4] = Toxicity in Kunming mouse assessed as survival rat at 200 mg/kg, po dosed once for 2 weeks; assay type: organism-based; details: in vivo
Procedure, shortened: (§2)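 Single oral dose to mice, then observed for 14 days with survival rate recorded. Doses tested were 200, 500 and 1000 mg/kg. The dasatinib comparator was given at 200 mg/kg only.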

Mus musculus [5] = assay: Toxicity in Kunming mouse assessed as survival rat at 500 mg/kg, po dosed once for 2 weeks; assay type: organism-based; details: in vivo, 336 h; procedure, shortened: as §2
Mus musculus [6] = assay: Toxicity in Kunming mouse assessed as survival rat at 1000 mg/kg, po dosed once for 2 weeks; assay type: organism-based; details: in vivo, 336 h; procedure, shortened: as §2
MCF7 [7] = details: Homo sapiens, 7.5 uM
B16-BL6 [8] = details: Mus musculus, 8.13 uM
KG-1a [9] = assay: Potency index, ratio of IC50 for dasatinib to IC50 for test compound for growth inhibition of human KG1a cells; assay type: functional
B16-BL6 [10] = assay: Inhibition of cell migration of mouse B16-BL6 cells at 1.43 uM incubated for 24 to 48 hrs by cell wound scratch assay; assay type: functional, cell-based; procedure, shortened: as §1

SMILES | IC50 (KG-1a [1]) | IC50 (HL-60) | IC50 (K562) | also measured
Cc1nc(Nc2ncc(C(=O)Nc3c(C)cccc3Cl)s2)cc(N2CCN(CCN)CC2)n1 | 25400 nM | 0.25 nM | 0.72 nM | 
Cc1nc(Nc2ncc(-c3nnc(-c4c(C)cccc4Cl)o3)s2)cc(N2CCN(CCN=C=S)CC2)n1 | 150 nM | 1420 nM | 1810 nM | 
Cc1nc(Nc2ncc(C(=O)Nc3c(C)cccc3Cl)s2)cc(N2CCN(CCNC(=O)CCl)CC2)n1 | 13600 nM | 0.86 nM | 1.67 nM | 
C=CC(=O)NCCN1CCN(c2cc(Nc3ncc(-c4nnc(-c5c(C)cccc5Cl)o4)s3)nc(C)n2)CC1 | 110 nM | 160 nM | 150 nM | 
Cc1nc(Nc2ncc(-c3cn(-c4c(C)cccc4Cl)nn3)s2)cc(N2CCN(CCO)CC2)n1 | 140 nM | 4.19 nM | 14.1 nM | inhibition (MCF7 [2]): Dose-dependent effect; inhibition (B16-BL6 [3]): Active; survival at 336 h [4]: 100%; Activity (Mus musculus [5]): Non-Toxic; Activity (Mus musculus [6]): Non-Toxic
C=CC(=O)NCCN1CCN(c2cc(Nc3ncc(C(=O)Nc4c(C)cccc4Cl)s3)nc(C)n2)CC1 | 12900 nM | 0.26 nM | 0.039 nM | 
Cc1nc(Nc2ncc(C(=O)Nc3c(C)cccc3Cl)s2)cc(N2CCN(CCO)CC2)n1 [DASATINIB] | 8980 nM | 0.11 nM | 0.069 nM | inhibition (MCF7 [7]): Active; survival at 336 h [4]: 100%; inhibition (B16-BL6 [8]): Active
Cc1nc(Nc2ncc(-c3nnc(-c4c(C)cccc4Cl)o3)s2)cc(N2CCN(CCN)CC2)n1 | 680 nM | 110 nM | 260 nM | 
Cc1nc(Nc2ncc(C(=O)Nc3c(C)cccc3Cl)s2)cc(N2CCN(CCN=C=S)CC2)n1 | 1960 nM | 1.07 nM | 3.77 nM | 
Cc1nc(Nc2ncc(-c3nnc(-c4c(C)cccc4Cl)o3)s2)cc(N2CCN(CCNC(=O)CCl)CC2)n1 | 9750 nM | 2120 nM | 3060 nM | 
Cc1nc(Nc2ncc(-c3nnc(-c4c(C)cccc4Cl)o3)s2)cc(N2CCN(CCO)CC2)n1 | 50 nM | 150 nM | 230 nM | Ratio IC50 (KG-1a [9]): 180; inhibition (MCF7 [2]): Dose-dependent effect; inhibition (B16-BL6 [10]): Active; survival at 336 h [4]: 100%; Activity (Mus musculus [5]): Non-Toxic; Activity (Mus musculus [6]): Non-Toxic
Cc1nc(Nc2ncc(-c3cn(-c4c(C)cccc4Cl)nn3)s2)cc(N2CCN(CCNC(=O)CCl)CC2)n1 | 450 nM | 9.82 nM | 17.6 nM | 
Cc1nc(Nc2ncc(-c3cn(-c4c(C)cccc4Cl)nn3)s2)cc(N2CCN(CCN=C=S)CC2)n1 | 320 nM | 16.6 nM | 36.5 nM | 
C=CC(=O)NCCN1CCN(c2cc(Nc3ncc(-c4cn(-c5c(C)cccc5Cl)nn4)s3)nc(C)n2)CC1 | 250 nM | 5.46 nM | 15.1 nM | 
Cc1nc(Nc2ncc(-c3cn(-c4c(C)cccc4Cl)nn3)s2)cc(N2CCN(CCN)CC2)n1 | 2060 nM | 4.08 nM | 11.7 nM | 
